In publication PMC6336391 (Journal of the American Chemical Society, 2018):
“And” between values parts separate entries of the source, which are not always exact repeats. Equal values may be shown once. Read-outs that look alike come from different tables or passages of the source.

Legend:
[1] = system: RAW 264.7 murine macrophage cells; test: MTT cytotoxicity in RAW 264.7 cells with added BSA; format: cell-based
Outline: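 MTT viability assay in murine RAW 264.7 macrophages with added bovine serum albumin. Test compounds were screened under both non-illuminated and illuminated conditions.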

[2] = system: HUVECs; test: MTT cytotoxicity in normal human cells; format: cell-based; details: up to 100 μM
[3] = system: TNF-α; test: Suppression of LPS-induced TNF-α production in RAW 264.7 cells; format: cell-based, murine; details: BSA 0.6 mM; for effect on TNF-α: LPS 1 μg/mL
Outline: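 RAW 264.7 murine macrophages with added BSA (0.6 mM) and test compound, kept either illuminated or dark. Plates were then treated with LPS (1 μg/mL final) for 1 h. TNF-α in each well's supernatant was measured by commercial ELISA. Means ± SEM from three independent experiments. Two-way ANOVA with Tukey post hoc tests against the LPS control and illuminated versus dark.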

[4] = system: A549 cells; test: MTT toxicity in A549 cells with added BSA; format: cell-based, human; details: BSA 0.6 mM
Outline: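 MTT viability assay in human A549 alveolar adenocarcinoma cells with added BSA (0.6 mM). Test compounds were tested under non-illuminated and illuminated conditions. Percent viability was plotted against concentration. IC50 was fitted by four-parameter nonlinear regression, only where viability fell by at least 50%.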

[5] = molecular target: T1, bovine serum albumin (Bos taurus, UniProt P02769); test: Bovine serum albumin binding by tryptophan fluorescence quenching
T1 sequence (P02769 25-607): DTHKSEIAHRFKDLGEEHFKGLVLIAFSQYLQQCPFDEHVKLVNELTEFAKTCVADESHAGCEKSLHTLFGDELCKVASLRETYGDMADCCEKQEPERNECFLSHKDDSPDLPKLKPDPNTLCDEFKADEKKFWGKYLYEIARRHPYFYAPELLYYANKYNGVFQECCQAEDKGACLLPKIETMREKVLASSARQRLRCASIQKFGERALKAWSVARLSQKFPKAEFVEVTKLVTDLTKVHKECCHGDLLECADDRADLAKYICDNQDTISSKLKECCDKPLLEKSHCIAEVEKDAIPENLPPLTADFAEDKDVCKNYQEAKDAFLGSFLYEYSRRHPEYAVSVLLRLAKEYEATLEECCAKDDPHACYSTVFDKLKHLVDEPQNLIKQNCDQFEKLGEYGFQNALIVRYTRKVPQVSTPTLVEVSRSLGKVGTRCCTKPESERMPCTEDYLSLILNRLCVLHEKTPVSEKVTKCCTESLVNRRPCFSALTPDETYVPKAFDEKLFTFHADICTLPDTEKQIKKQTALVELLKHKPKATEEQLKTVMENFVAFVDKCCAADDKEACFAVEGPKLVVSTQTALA

[6] = system: TNF-α; details: RAW 264.7 murine macrophages; cited from earlier work
[7] = molecular target: T1, bovine serum albumin; details: 22 °C, cited from earlier work
[8] = read-out: IC50 RAW 264.7, non-illuminated
[9] = read-out: IC50 A549, non-illuminated

In the case of 3-hydroxybenzo[g]quinolone [Compound 1], the IC50 [1, 8] is reported as 40.2 ± 1.44 µM, the cell viability [2] is reported as “greater than 50%” and the TNF-α level ([3]; 80 nM, illuminated (blue LED array, 1 hr), LPS 1 μg/mL 1 h) is reported as “almost completely suppressed”. The “effect on TNF-α” value ([3]; non-illuminated) was “dose-dependent decrease”, the IC50 [4, 9] was over 100 µM and the “KSV (binding constant with BSA)” value ([5]; 22 °C, 4% DMSO:Tris buffer pH 7.4, 0.1 M NaCl) was 2.9e+06 M⁻¹. The “Ka (ibuprofen)” value ([5]; 22 °C, in the presence of ibuprofen (Site II)) was 980000 M⁻¹, the “Ka (warfarin)” value ([5]; 22 °C, in the presence of warfarin (Site I)) was 610000 M⁻¹ and the “fold stronger binding to BSA than Flav-1” value ([5]; relative to Flav-1) was “approximately 900 fold”.

In the case of `NCC(=O)O.[C-]#[O+].[C-]#[O+].[C-]#[O+].[Cl][Ru]` [CORM-3], the “concentration at which effects on TNF-α expression start” value [6] is given as 10 µM.

With `O=C(Nc1cc2ccccc2cc1C(=O)O)c1ccccc1` [Compound 3, 3-(benzoylamino)-2-naphthalenecarboxylic acid] the IC50 ([1]; Mus musculus, RAW264.7, read-out: IC50 RAW 264.7, non-illuminated) was over 100 µM, the IC50 [1, 8] was over 100 µM and the “effect on TNF-α” value ([3]; illuminated) was “lack of any effect”. The IC50 ([4]; Homo sapiens, A549, read-out: IC50 A549, non-illuminated) was over 100 µM, the IC50 [4, 9] was over 100 µM and the “IC50 A549 (illuminated)” value ([4]; visible light illumination (in situ CO release)) was “non-toxic”.

For `O=c1c(O)c(-c2ccccc2)oc2cc3ccccc3cc12` [Flav-1, 3-hydroxybenzo[g]flavone, reference compound], the “Ka (ibuprofen)” value ([7]; in the presence of ibuprofen) is given as 2600 M⁻¹, the “Ka (warfarin)” value ([7]; in the presence of warfarin) is given as 360 M⁻¹ and the “IC50 RAW 264.7” value ([1]; non-illuminated) is given as “nontoxic”. The IC50 [1, 8] was over 100 µM, the cell viability [2] was “greater than 50%” and the IC50 [4, 9] was 82 µM and 81.9 µM.

In the case of “BSA-Ru(CO)2 conjugate: adduct formed by albumin binding of CORM-3”, the “concentration at which effects on TNF-α expression start” value [6] is given as 4.5 µM.
